Results from article PMC4931877 (The Journal of Pharmacology and Experimental Therapeutics, 2016).

What was measured:
CSF Aβ peptides = assay: MAD study pharmacodynamic effects on CSF Aβ peptides; type: in vivo, human
UGT1A1 = target: T1, UGT1A1 (Homo sapiens, UniProt P22309); assay: UGT1A1 inhibition; type: biochemical
T1 sequence (P22309 26-533): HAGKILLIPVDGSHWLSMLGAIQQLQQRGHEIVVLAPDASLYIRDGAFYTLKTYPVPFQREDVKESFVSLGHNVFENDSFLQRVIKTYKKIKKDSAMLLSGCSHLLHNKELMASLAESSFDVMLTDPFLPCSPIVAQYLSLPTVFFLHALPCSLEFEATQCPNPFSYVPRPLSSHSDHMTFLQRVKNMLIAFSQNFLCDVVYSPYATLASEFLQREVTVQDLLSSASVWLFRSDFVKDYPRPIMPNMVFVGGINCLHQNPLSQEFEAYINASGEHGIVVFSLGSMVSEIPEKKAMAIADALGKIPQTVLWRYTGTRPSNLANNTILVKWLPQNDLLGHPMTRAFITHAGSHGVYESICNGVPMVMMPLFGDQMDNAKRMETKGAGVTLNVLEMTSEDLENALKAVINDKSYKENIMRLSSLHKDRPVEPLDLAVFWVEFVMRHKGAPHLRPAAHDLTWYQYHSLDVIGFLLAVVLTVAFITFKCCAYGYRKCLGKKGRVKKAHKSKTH

CYP3A4 = CYP3A4 (Homo sapiens, UniProt P08684); assay: Preclinical CYP3A4 time-dependent inhibition, induction and metabolism; type: in vitro ADME
[1] = MAD study safety and tolerability; type: in vivo, human
Method in brief: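 Multiple-dose healthy young and elderly subjects were assessed by vital signs, physical examination, 12-lead ECG and clinical laboratory tests. AEs were spontaneously reported or elicited, and their onset, duration, intensity, seriousness, relatedness and action taken were recorded. AEs were coded by MedDRA 12.1 system organ class and preferred term. Columbia suicidality ratings were also collected.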

CSF Aβ42 = assay: Indirect-response simulation of CSF Aβ42 lowering from MAD exposure-response; parameters: species or system human; conditions: MAD exposure-response model, Fig. 3F

CYP3A4, sequence (P08684 whole entry): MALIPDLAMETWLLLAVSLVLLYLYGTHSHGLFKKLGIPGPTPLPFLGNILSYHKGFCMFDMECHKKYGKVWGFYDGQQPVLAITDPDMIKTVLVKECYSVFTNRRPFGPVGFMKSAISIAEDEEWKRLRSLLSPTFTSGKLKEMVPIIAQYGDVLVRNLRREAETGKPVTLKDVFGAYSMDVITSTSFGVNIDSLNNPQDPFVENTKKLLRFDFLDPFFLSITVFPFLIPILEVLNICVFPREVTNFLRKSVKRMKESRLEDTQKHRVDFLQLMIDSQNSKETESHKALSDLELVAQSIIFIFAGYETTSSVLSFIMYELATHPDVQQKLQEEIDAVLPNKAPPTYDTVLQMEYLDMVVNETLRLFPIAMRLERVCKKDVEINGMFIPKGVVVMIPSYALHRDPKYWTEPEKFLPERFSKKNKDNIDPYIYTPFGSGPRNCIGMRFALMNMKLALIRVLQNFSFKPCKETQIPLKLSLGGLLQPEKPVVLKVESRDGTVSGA

CNc1nc(Nc2ccc(-n3cnc(C)n3)c(OC)c2)nc2c1CC[C@H]2c1ccc(F)cc1 [BMS-932481, (S)-7-(4-fluorophenyl)-N2-(3-methoxy-4-(3-methyl-1H-1,2,4-triazol-1-yl)phenyl)-N4-methyl-6,7-dihydro-5H-cyclopenta[d]pyrimidine-2,4-diamine]
effect on CSF APL1β28 fragment (CSF Aβ peptides; MAD): No effects
effect on CSF Aβ14 fragment (CSF Aβ peptides; MAD): No effects
Mean decrease in CSF Aβ40, change from baseline (CSF Aβ peptides; MAD 50 mg, day 28): −36%
Mean decrease in CSF Aβ42, change from baseline (CSF Aβ peptides; MAD 50 mg, day 28): −38%
increase of CSF Aβ37, of baseline (CSF Aβ peptides; MAD 50 mg, day 28): 292%
Mean decrease in CSF Aβ40, change from baseline (CSF Aβ peptides; MAD 100 mg, day 28): −44%
Mean decrease in CSF Aβ42, change from baseline (CSF Aβ peptides; MAD 100 mg, day 28): −46%
increase of CSF Aβ37, of baseline (CSF Aβ peptides; MAD 100 mg, day 28): 518%
increase of CSF Aβ37, of baseline (CSF Aβ peptides; MAD 200 mg, 48, 72 or 96 hours after last dose): 484%–545
CSF Aβ40 and Aβ42 levels four days after the last day of dosing (CSF Aβ peptides; MAD 200 mg, 96 hours after last dose): still significantly reduced
increase of CSF Aβ38 (CSF Aβ peptides; MAD, 50 mg): 20%
increase of CSF Aβ38 (CSF Aβ peptides; MAD, 100 mg): 69%
increase of CSF Aβ38 (CSF Aβ peptides; MAD, 200 mg): 68%
CSF Aβ42/CSF Aβ40 ratio (CSF Aβ peptides; MAD, especially at the 200-mg dose): Trends in lowering
effect on CSF AB17 (CSF Aβ peptides; SAD and MAD (Supplemental Figs. 4C and 5F)): slight increases
effect on total Aβ in CSF (CSF Aβ peptides; at higher dose levels): modest decreases
IC50 (UGT1A1): 1340 nM
metabolizing enzyme (CYP3A4): primarily metabolized by CYP3A4
KI (inactivation) (CYP3A4; human): 82.5 µM
induction of CYP3A4 enzyme activity (CYP3A4; preclinical): weak inducer
ECG- or vital sign–related AEs ([1]; MAD): no ECG- or vital sign–related AEs
subjects with increases in total bilirubin ([1]; MAD 50 mg, three of six): 50%
subjects with low leukocyte counts ([1]; MAD 50 mg, three of six): 50%
subjects with increases in total bilirubin ([1]; MAD 100 mg, three of six): 50%
subjects with increases in bilirubin ([1]; MAD 200 mg, five of six): 83%
subjects with low estimated creatinine clearance ([1]; MAD 200 mg, three of six): 50%
subjects with low leukocyte counts ([1]; MAD 200 mg, three of six): 50%
AEs ([1]; MAD, 50 mg): 5 (83.3) n (%)
Deaths ([1]; MAD, 50 mg): 0 n (%)
Discontinuation due to AEs ([1]; MAD, 50 mg): 0 n (%)
Elevated ALT (marked laboratory abnormality) ([1]; MAD, 50 mg): 0 n (%)
Elevated bilirubin (marked laboratory abnormality) ([1]; MAD, 50 mg): 3 (50.0) n (%)
Elevates AST (marked laboratory abnormality) ([1]; MAD, 50 mg): 0 n (%)
Low hematocrit (marked laboratory abnormality) ([1]; MAD, 50 mg): 1 (16.7) n (%)
Low hemoglobin (marked laboratory abnormality) ([1]; MAD, 50 mg): 2 (33.3) n (%)
Low leukocytes (marked laboratory abnormality) ([1]; MAD, 50 mg): 3 (50.0) n (%)
Low lymphocytes (marked laboratory abnormality) ([1]; MAD, 50 mg): 1 (16.7) n (%)
Low neutrophils (marked laboratory abnormality) ([1]; MAD, 50 mg): 0 n (%)
SAEs ([1]; MAD, 50 mg): 0 n (%)
Treatment-related AEs ([1]; MAD, 50 mg): 3 (50.0) n (%)
AEs ([1]; MAD, 100 mg): 4 (66.7) n (%)
Deaths ([1]; MAD, 100 mg): 0 n (%)
Discontinuation due to AEs ([1]; MAD, 100 mg): 0 n (%)
Elevated ALT (marked laboratory abnormality) ([1]; MAD, 100 mg): 0 n (%)
Elevated bilirubin (marked laboratory abnormality) ([1]; MAD, 100 mg): 3 (50.0) n (%)
Elevates AST (marked laboratory abnormality) ([1]; MAD, 100 mg): 0 n (%)
Low hematocrit (marked laboratory abnormality) ([1]; MAD, 100 mg): 1 (16.7) n (%)
Low hemoglobin (marked laboratory abnormality) ([1]; MAD, 100 mg): 1 (16.7) n (%)
Low leukocytes (marked laboratory abnormality) ([1]; MAD, 100 mg): 1 (16.7) n (%)
Low lymphocytes (marked laboratory abnormality) ([1]; MAD, 100 mg): 0 n (%)
Low neutrophils (marked laboratory abnormality) ([1]; MAD, 100 mg): 1 (16.7) n (%)
SAEs ([1]; MAD, 100 mg): 0 n (%)
Treatment-related AEs ([1]; MAD, 100 mg): 1 (16.7) n (%)
AEs ([1]; MAD, 200 mg): 6 (100.0) n (%)
Deaths ([1]; MAD, 200 mg): 0 n (%)
Discontinuation due to AEs ([1]; MAD, 200 mg): 2 (33.3) n (%)
Elevated ALT (marked laboratory abnormality) ([1]; MAD, 200 mg): 4 (66.7) n (%)
Elevated bilirubin (marked laboratory abnormality) ([1]; MAD, 200 mg): 5 (83.3) n (%)
Elevates AST (marked laboratory abnormality) ([1]; MAD, 200 mg): 2 (33.3) n (%)
Low hematocrit (marked laboratory abnormality) ([1]; MAD, 200 mg): 0 n (%)
Low hemoglobin (marked laboratory abnormality) ([1]; MAD, 200 mg): 1 (16.7) n (%)
Low leukocytes (marked laboratory abnormality) ([1]; MAD, 200 mg): 3 (50.0) n (%)
Low lymphocytes (marked laboratory abnormality) ([1]; MAD, 200 mg): 0 n (%)
Low neutrophils (marked laboratory abnormality) ([1]; MAD, 200 mg): 2 (33.3) n (%)
SAEs ([1]; MAD, 200 mg): 2 (33.3) n (%)
Treatment-related AEs ([1]; MAD, 200 mg): 4 (66.7) n (%)
subjects with AEs ([1]; MAD, 15 subjects): 83.3%
AEs ([1]; MAD, all BMS-932481 doses): 15 (83.3) n (%)
Deaths ([1]; MAD, all BMS-932481 doses): 0 n (%)
Discontinuation due to AEs ([1]; MAD, all BMS-932481 doses): 2 (11.1) n (%)
Elevated ALT (marked laboratory abnormality) ([1]; MAD, all BMS-932481 doses): 4 (22.2) n (%)
Elevated bilirubin (marked laboratory abnormality) ([1]; MAD, all BMS-932481 doses): 11 (61.1) n (%)
Elevates AST (marked laboratory abnormality) ([1]; MAD, all BMS-932481 doses): 2 (11.1) n (%)
Low hematocrit (marked laboratory abnormality) ([1]; MAD, all BMS-932481 doses): 2 (11.1) n (%)
Low hemoglobin (marked laboratory abnormality) ([1]; MAD, all BMS-932481 doses): 4 (22.2) n (%)
Low leukocytes (marked laboratory abnormality) ([1]; MAD, all BMS-932481 doses): 7 (38.9) n (%)
Low lymphocytes (marked laboratory abnormality) ([1]; MAD, all BMS-932481 doses): 1 (5.6) n (%)
Low neutrophils (marked laboratory abnormality) ([1]; MAD, all BMS-932481 doses): 3 (16.7) n (%)
SAEs ([1]; MAD, all BMS-932481 doses): 2 (11.1) n (%)
Treatment-related AEs ([1]; MAD, all BMS-932481 doses): 8 (44.4) n (%)
subjects with treatment-related AEs ([1]; MAD, eight subjects): 44.4%
CSF Aβ42 lowering at exposures at which increases in liver enzymes were observed ([1]; after multiple dosing): greater than 70%
decrease of CSF Aβ42 levels within exposures free of liver toxicity findings (CSF Aβ42): ≤ 25%
